Screening data from PubChem.
HUVEC prolif 384 – blocks proliferation of human endothelial cells; HUVEC proliferation, CellTiter-Glo luminescence, 72 h; hits give low values; viability, % at 10 µM (by protocol); 86,000 tested, 1.1% active; AID 648;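 active = viability at or below 30%; inactive = viability above 30%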;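 also: 100% = median luminescence of DMSO-only cell control wells on each plate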
bCat KO growth – beta-catenin-lacking colon tumor cell growth suppression | HCT116 beta-catenin knockout viability, CellTiter-Glo, 60 h; hits give low values | viability, % at 10 µM | 140,000 tested, 1.5% active | AID 818;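 active = viability at or under a set limit, the compound median less 4 SD, cut at about 6% in these data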;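 also: 0% = Hyamine 1622 control at 20 µM and 100% = untreated cell control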
Fibroblast inh – blocks proliferation of human lung fibroblasts. LL 47 human lung fibroblast viability, ATP luminescence; hits give low values. viability, % at 10 µM. 85,000 tested, 1.1% active. AID 719;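 active = viability at or below 50% in the single dose screen; inactive = viability above 50%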;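 also: compound exposure lasted 72 h before the ATP readout; 100% = median luminescence of untreated cell-only wells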
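material = human LL 47 lung fibroblast cells | dosing = compounds added from tenfold dosing solution, 0.1% DMSO final | timing = overnight cell rest, 72 h compound treatment at 37 °C | measured by = CellTiter-Glo luminescence measuring cellular ATP | evaluation = % viability versus median cells-only luminescence | control set = cell-only wells, no compound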
PTEN del growth – growth suppressors of cells with PTEN tumor suppressor deletion; AID 827; HCT116 PTEN-null viability, CellTiter-Glo, 60 h; hits give low values; viability, % at 10 µM; 140,000 tested, 1.2% active;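 active = viability at or below a set limit, 4 SD under the median of all tested compounds, cut at about 3.7% in these data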;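 also: PTEN knockout HCT116 line with beta catenin targeted HCT116 as companion control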
H69AR growth 86K – blocks growth of human H69AR lung tumor cells; H69AR lung tumor viability, ATP luminescence, 72 h; hits give low values; viability, % at 10 µM; 85,000 tested, 6% active; AID 598;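 active = viability at or below 40%; inactive = viability above 40%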;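 also: multidrug resistant small cell line overexpressing MRP-1 efflux transporter; 100% = mean luminescence of untreated control wells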
Starred values were filed as active, the others as inactive; / = no result shown. Shown is part of a subset that was picked to be rich in hits.

SMILES | HUVEC prolif 384 | bCat KO growth | Fibroblast inh | PTEN del growth | H69AR growth 86K
CCCc1nc2ccccc2c(=O)n1NC(=O)c1c(O)c2cccc3c2n(c1=O)CCC3 | 97 | 67 | 75 | 66 | 18*
COc1ccc(CN(CCC(c2ccccc2)c2ccc(OC(C)C)cc2)C(=O)CCl)cc1OC (centres undefined) | / | 1.5* | / | 1.5* | /
c1coc(CNc2ncnc3sc4c(c23)CCCCC4)c1 | 92 | 58 | 100 | 45 | 90
CS(=O)(=O)c1nc(-c2cccs2)cc(C(F)(F)F)n1 | 54 | 3.3* | 14* | 1.3* | 1.5*
N#CC1=C(N)C(C#N)(C#N)C(c2cccnc2)C2CN(C(=O)OCc3ccccc3)CC=C12 (centres undefined) | 53 | 61 | 72 | 69 | 11*
COc1ccc(C2=NOC(C(=O)NCc3ccccc3)C2)cc1 (centres undefined) | 62 | 69 | 83 | 82 | 44
CC(=O)CCS(=O)(=O)c1ccc(NC(C)=O)cc1 | 97 | 102 | 93 | 107 | 0.2*
FC(F)(F)c1nnc2ccc(N3CCOCC3)nn12 | 108 | 99 | 93 | 103 | 102
COc1cccc(N2CCN(C(=O)c3[nH]c(C)c(C(C)=O)c3C)CC2)c1 | 44 | 26 | 54 | 26 | 21*
COc1ccc2c(c1)[nH]c(=O)c1sc3ccccc3c12 | / | 5.1* | / | 9 | /
C=CCn1c(SCC(=O)N2CC(=O)Nc3ccccc32)nc2scc(-c3ccccc3)c2c1=O | 74 | 55 | 99 | 52 | 26*
Cc1cn2c(nc(=O)c3cccnc32)s1 | / | 96 | / | 103 | /
Cc1ccc(S(=O)(=O)N(CC(=O)N2CCC(C)CC2)Cc2ccccc2F)cc1 | 108 | 86 | 104 | 80 | 101
CCCCCC(=O)N(O)C1CC(=O)N(c2ccccc2)C1=O (centres undefined) | 97 | 74 | 101 | 76 | 35*
CCN1CCCC1CNC(=O)c1cc2c(-c3ccc(Cl)cc3)nn(C)c2s1 (centres undefined) | 1.7* | 3.2* | 11* | 6 | 2.1*
Cc1ccccc1-c1cc2c(nn1)-c1ccccc1C2=O | 3.2* | 3.4* | 14* | 4 | 17*
Cc1cc2c(N)cccc2nn1 | 104 | 97 | 108 | 101 | 94
Cn1c(=O)oc2cc(S(=O)(=O)N3CCN(c4cccc(Cl)c4)CC3)ccc21 | 63 | 82 | 82 | 76 | 24*
CCC1Oc2ccc(C)cc2N(CC(=O)N(Cc2ccc3c(c2)OCO3)CC2CCCO2)C1=O (centres undefined) | 96 | 79 | 104 | 70 | 50
CC(NC(=O)c1ccc(Br)cc1)c1ccccc1 (centres undefined) | / | 84 | / | 88 | /
CCOC(=O)C1=C(C)NC(=O)NC1c1ccoc1 (centres undefined) | / | 99 | / | / | /
COc1ccc(NC(=O)CSc2nc3c(c(=O)n2-c2ccccc2)SCC3)c(OC)c1 | 70 | 83 | 76 | 94 | 8.2*
Cc1ccc(/C(O)=C/C(=O)C(=O)NNC(=O)C(O)(c2ccccc2)c2ccccc2)cc1 | 78 | 92 | 112 | 102 | 11*
COc1cc(/C=N/NC(=O)CSc2nc3ccccc3n2C)cc(OC)c1OC | / | 89 | / | 92 | /
CC(C)Oc1ccc(/C(O)=C2/C(=O)C(=O)N(CCN(C)C)C2c2cccs2)cc1 (centres undefined) | / | 93 | / | 100 | /
SMILES | HUVEC prolif 384 | bCat KO growth | Fibroblast inh | PTEN del growth | H69AR growth 86K
O=C(CSc1nc2ccccc2o1)N1CCN(S(=O)(=O)c2ccc3ccccc3c2)CC1 | / | 39 | / | 48 | /
O=C(CCn1cnc2ccccc2c1=O)Nc1nc(-c2ccc(Br)cc2)cs1 | / | 85 | / | 83 | /
CCOC(=O)N1CCN(C(=O)C2CCC(CNS(=O)(=O)c3ccc(Cl)cc3)CC2)CC1 (centres undefined) | 97 | 104 | 97 | 104 | 82
CCOC(=O)C1=NN(C(C)=O)C2(CC(=O)N(c3cccc(C)c3)C2=O)C1 (centres undefined) | / | 94 | / | 102 | /
Cc1ccc(-c2nnc(-n3ncc(C#N)c3N)c3ccccc23)cc1C | / | 85 | / | 88 | /
CC(C)(C)c1cc(N)on1 | / | 94 | / | 93 | /
CCn1nc(C(=O)NC2=NCCS2)c2ccccc2c1=O | 2.7* | 99 | 93 | 105 | 98
Cc1cc(Br)ccc1SCC(=O)OCC(=O)Nc1ccccc1C#N | / | 91 | / | 94 | /
Cc1ccc(S(=O)(=O)Cc2ccc(C(=O)N3CCN(c4cc(C)ccc4C)CC3)o2)cc1 | 62 | 34 | 73 | 33 | 17*
Cc1nn(-c2ccccc2)c2nc(-c3ccncc3)cc(C(=O)NCc3ccco3)c12 | 70 | 60 | 92 | 54 | 31*
CN1C(=O)C(O)(CC(=O)c2ccccn2)c2cc(Br)ccc21 (centres undefined) | 59 | 42 | 85 | 34 | 29*
CN(C)c1cc(-c2ccccc2)nc(N)n1 | 72 | 55 | 92 | 48 | 40*
Nc1c(-c2ccccc2)cnn1-c1cccc([N+](=O)[O-])c1 | / | 109 | / | 95 | /
CC(=O)Nc1ccc(S(=O)(=O)N2CCN(c3cc(C)nc4ccccc34)CC2)cc1 | 93 | 88 | 99 | 84 | 90
NC(=O)C1CCN(c2nc(C3CC3)nc3c2nnn3Cc2ccccc2)CC1 | 93 | 102 | 94 | 110 | 78
C=CCNC(=O)CCCOc1ccc(C)cc1 | 94 | 88 | 101 | 93 | 106
CCOC(=O)c1[nH]c2ccccc2c1NC(=O)Nc1ccc(OC)cc1 | / | 82 | / | 83 | /
COc1ccc(CN2CNc3c(c(=O)n(C)c(=O)n3C)C2)cc1 | / | 97 | / | 108 | /
CCOc1cc(-c2c(C)c(CC)nc(N)c2C#N)ccc1O | 92 | 90 | 96 | 79 | 36*
O=C(NCC1CCN(c2ccc(S(=O)(=O)N3CCOCC3)cc2)CC1)c1ccc(Cl)cc1 | 88 | 62 | 86 | 57 | 35*
O=C(c1sc2cc(F)ccc2c1Cl)N1CCN(c2ccccc2)CC1 | / | 94 | / | 77 | /
CC(C(=O)O)N1C(=O)/C(=C/c2cccn2C)SC1=S (centres undefined) | / | 97 | / | 98 | /
CN(CCO)c1cc(Sc2nc3ccccc3s2)c2nonc2c1[N+](=O)[O-] | 75 | 110 | 30* | 102 | 4.3*
CCCCCCCNC(=O)C1CC(=O)N(C)C(=Nc2ccc(OC)cc2)S1 (centres undefined) | / | 91 | / | 78 | /
CCCCSc1nnc(-c2ccccc2)c2ccccc12 | / | 77 | / | 81 | /
SMILES | HUVEC prolif 384 | bCat KO growth | Fibroblast inh | PTEN del growth | H69AR growth 86K
COc1ccc(/C=C2\CCc3ccccc3C2=O)cc1Cn1cccn1 | / | 2.9* | / | 2.2* | /
CCOC(=O)c1c(NC(=O)c2ccc(-n3cnnn3)cc2)sc2c1CCCC2 | 36 | 3.4* | / | 5 | 2.1*
COc1ccc(C(=O)NNC2CC(=O)N(Cc3ccc(Cl)cc3)C2=O)cc1OC (centres undefined) | / | 90 | / | 91 | /
Cc1cc(C)nc(NC2=NCCN2C(=O)Nc2ccc(Cl)c(Cl)c2)n1 | 65 | / | 85 | / | 22*
Cc1ccc2c(c1)nnn2C1CCN(S(C)(=O)=O)CC1 | 98 | 99 | 100 | 95 | 100
COc1cccc(-c2nc(-c3ccc(NC(=O)c4cccnc4)cc3)no2)c1 | 101 | 87 | 100 | 87 | 26*
COc1cc2c(cc1OC)CN(c1ccc(-c3ccccc3OC)nn1)CC2 | 53 | 2.7* | 56 | 7 | 51
